High-throughput results (PubChem BioAssay)
Most compounds without a hit are left out; they make up all but 3.4% or so of the library.
LANA-H2B inh: blocks KSHV LANA binding to histone H2A/H2B | 320,000 compounds, 0.6% hits | cell-free LANA-H2A/H2B peptide, fluorescence polarization | inhibition, % (concentration not given with the values) | Q9QR71; in the data active means inhibition mostly above about 10%, no sharp cut-off; inactive means mostly below about 6.7%
Target sequence (Q9QR71 whole entry, looked up): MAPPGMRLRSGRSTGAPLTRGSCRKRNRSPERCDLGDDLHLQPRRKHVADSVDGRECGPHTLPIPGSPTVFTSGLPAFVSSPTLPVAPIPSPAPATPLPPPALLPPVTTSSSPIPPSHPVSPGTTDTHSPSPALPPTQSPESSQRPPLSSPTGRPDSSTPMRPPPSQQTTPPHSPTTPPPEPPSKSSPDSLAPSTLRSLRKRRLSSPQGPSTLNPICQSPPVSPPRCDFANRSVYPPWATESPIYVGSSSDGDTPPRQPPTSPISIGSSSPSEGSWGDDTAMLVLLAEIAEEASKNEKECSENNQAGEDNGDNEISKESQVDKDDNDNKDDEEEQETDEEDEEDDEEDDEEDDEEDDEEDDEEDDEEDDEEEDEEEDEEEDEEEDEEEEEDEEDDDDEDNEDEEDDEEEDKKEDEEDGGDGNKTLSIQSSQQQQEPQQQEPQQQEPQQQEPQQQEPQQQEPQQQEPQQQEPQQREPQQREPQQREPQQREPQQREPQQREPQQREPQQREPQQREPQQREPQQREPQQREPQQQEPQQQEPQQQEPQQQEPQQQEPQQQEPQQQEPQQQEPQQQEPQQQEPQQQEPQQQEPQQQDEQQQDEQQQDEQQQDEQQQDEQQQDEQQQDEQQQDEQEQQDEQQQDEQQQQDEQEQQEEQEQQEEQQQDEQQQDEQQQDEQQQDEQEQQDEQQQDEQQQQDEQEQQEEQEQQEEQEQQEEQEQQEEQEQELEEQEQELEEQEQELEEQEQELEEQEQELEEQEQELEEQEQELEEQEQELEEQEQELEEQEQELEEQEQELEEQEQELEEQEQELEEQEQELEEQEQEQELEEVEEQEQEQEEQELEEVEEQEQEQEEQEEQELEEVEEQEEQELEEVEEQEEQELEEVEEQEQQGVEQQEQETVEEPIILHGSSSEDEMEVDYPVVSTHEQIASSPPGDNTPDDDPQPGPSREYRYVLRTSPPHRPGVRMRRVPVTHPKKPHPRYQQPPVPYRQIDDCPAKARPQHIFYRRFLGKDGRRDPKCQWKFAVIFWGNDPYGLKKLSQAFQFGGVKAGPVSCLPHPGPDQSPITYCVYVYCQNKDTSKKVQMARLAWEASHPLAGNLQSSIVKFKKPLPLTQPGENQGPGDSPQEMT
TAAR1 antag: antagonists of human TAAR1. CHO RD-HGA16 TAAR1, Fluo-8 calcium fluorescence, antagonist. inhibition, % at 3 µM. 360,000 compounds, 1.5% hits;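 active means inhibition above a per-plate cutoff, the mean inhibition of test compounds on that plate plus 3 SD, cut at about 49% in these data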
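Test system: RD-HGA16 CHO cells with stable hTAAR1 and Gα16 / Probe or stimulus: EC80 β-phenethylamine stimulus / Times: seeding 17-24 h prior, 75-min 37 °C, 30-min RT dye loading / Detection: Fluo-8 calcium-sensitive fluorescence / Read-out basis: % inhibition scaled between DMSO and EC80 PEA controls / Repeats: singlicate, one well per test compound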
TRPML3 agonist: activates the human TRPML3 channel; Q8TDD5; HEK293 TRPML3-YFP, Fluo-8 calcium fluorescence; 100% = the carbachol control signal; activation, % at 3 µM; 220,000 compounds, 0.29% hits; AID 1448;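 active means activation above its plate's cutoff, the mean activation of the plate's test wells plus 3 SD, cut at about 12% in these data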
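Test system: HEK293 cells stably carrying human TRPML3-YFP; Doses: single dose, 3 µM final nominal compound, 0.3% DMSO final; Schedule: dye loading 1 h 37 °C then 30 min ambient, 125 s read; Technique: Fluo-8 calcium fluorescence; Benchmarks: high control carbachol 87 µM, low control DMSO.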
TRPN1 ag: activates the zebrafish TRPN1 channel; 220,000 compounds, 0.18% hits; activation, % at 3 µM; HEK293 zebrafish TRPN1-YFP, Fluo-8 calcium fluorescence; 100% = response to 87 µM carbachol;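 active means activation above its plate's cutoff, the mean activation of test wells on that plate plus 3 SD, cut at about 19% in these data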
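Material – zebrafish TRPN1-YFP in HEK293 cells · Doses – 3 µM single point · Schedule – dye 1 h 37 °C plus 30 min RT · Signal – Fluo-8 calcium fluorescence, excitation 470-495 nm, emission 515-575 nm · Read-out – % activation versus carbachol response · Control set – carbachol high, DMSO low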
GPR7 antagonist: antagonists of human GPR7 (neuropeptides B/W receptor 1) | P48145 | GPR7-expressing cells, fluorescence antagonist assay | inhibition, % at 4.4 µM | 290,000 compounds, 1.1% hits | AID 1861; in the data active means inhibition above about 16%, passing the limit was not always enough;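 further: cells stimulated with the agonist NPW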
TAAR1 agonist: human TAAR1 agonism. Q96RJ0. CHO RD-HGA16 TAAR1, Fluo-8 calcium fluorescence; vehicle wells 0%, saturating PEA agonist 100%. activation, % at 3 µM. 360,000 compounds, 0.99% hits. AID 624467;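 active means activation above the mean activation of all test compounds in the run plus 3 SD, cut at about 38% in these data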
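Test system: RD-HGA16 (CHO) cells co-expressing Gα16 and hTAAR1; dosing: one-point dosing at 3 µM (nominal); timing: 17-24 h seeding, 75 min 37 °C dye, 30 min RT; signal: kinetic Fluo-8 calcium fluorescence; read-out basis: % activation relative to PEA EC100 response; controls: DMSO and PEA EC100; replicates: n 1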
TAAR1 ag conf: confirmation of human TAAR1 agonists; activation, % at 3 µM; CHO RD-HGA16 TAAR1, Fluo-8 calcium fluorescence; scaled: DMSO 0%, maximal phenethylamine 100%; shares compounds with TAAR1 agonist; 2,400 compounds, 82% hits;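 active means activation above a cutoff set at the run's mean compound activation plus 3 SD, cut at about 39% in these data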
Ga16 ag counter: nonselective agonism, TAAR1 counter-screen; CHO-Ga16 parental, Fluo-8 calcium fluorescence; normalized to maximal ATP response, DMSO zero; activation, % at 3 µM; shares compounds with TAAR1 agonist; AID 651787; 2,400 compounds, 50% hits;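 active means activation above the run cutoff, the mean activation over all tested wells plus 3 SD, cut at about 12% in these data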
TAAR1 desensitize: counter-screen for human TAAR1 agonists: agonists that desensitize TAAR1 | shares compounds with TAAR1 agonist | CHO RD-HGA16 hTAAR1, Fluo-8 calcium, beta-PEA response inhibition | inhibition, % at 3 µM | 2,400 compounds, 46% hits | AID 651951;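 active means inhibition above the run cutoff, the mean inhibition of all test compounds plus 3 SD, cut at about 49% in these data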;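 further: beta-PEA stimulus applied at its EC80; loss of beta-PEA calcium signal after compound pretreatment read as receptor desensitization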
Ga16 antag count: nonselective Ga16 antagonist in TAAR1 agonist counter-screen | shares compounds with TAAR1 agonist | CHO-Ga16 ATP-induced calcium, Fluo-8 fluorescence | inhibition, % at 3 µM | 2,400 compounds, 39% hits | AID 651952;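 active means inhibition above the plate's mean compound inhibition plus 3 SD, computed per plate, cut at about 22% in these data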
Hits are given with their value; - = inactive; . = not tested or not shown.

SMILES	LANA-H2B inh	TAAR1 antag	TRPML3 agonist	TRPN1 ag	GPR7 antagonist	TAAR1 agonist	TAAR1 ag conf	Ga16 ag counter	TAAR1 desensitize	Ga16 antag count
O=C(O)C1CCCCC1C(=O)NCCc1ccc(Cl)cc1 (centres undefined)	-	-	-	-	-	70.2	54.1	-	-	-
O=C(NCC(c1ccco1)N1CCc2ccccc2C1)c1ccc(Br)cc1 (centres undefined)	-	-	.	.	.	45.4	-	-	-	-
NC(Cc1ccc(C(F)(F)F)cc1)c1csc(Nc2cc(Oc3ccccc3)ncn2)n1 (centres undefined)	.	-	.	.	.	48.3	38.1	21.2	-	37.8
Cc1cc(OCC(O)CNC(C)c2ccccc2)ccc1C(C)C (centres undefined)	-	-	.	.	-	63	71	32	54	32
NCc1c(O)ccc2ccccc12	-	.	-	-	-	.	.	-	.	-
C=CCN1CC(COCc2ccccc2)OCCS1(=O)=O (centres undefined)	.	-	.	.	.	-	.	.	.	.
OC[C@@H]1CN(CCc2ccccc2)C[C@H](n2cnc3c(N4CCOCC4)ncnc32)O1	.	-	.	.	.	61	74	-	-	-
Cc1cccc2sc(N(CCCN(C)C)C(=O)c3nc4ccccc4s3)nc12	-	-	-	-	-	-	.	.	.	.
COc1ccc(-c2n[nH]nc2C2=CC(=O)CC(C)(C)C2)cc1	.	-	.	.	.	-	.	.	.	.
COc1ccccc1CNS(=O)(=O)c1cc(C)ccc1OC	-	-	-	-	-	-	.	.	.	.
O=C(Nc1ccccc1)Nc1ccc2ncoc2c1	-	-	-	-	-	59.1	88.0	-	61.3	-
OCCNc1nc(Nc2ccc(O)cc2)nc2ccccc12	-	59.0	-	-	-	88.4	96.9	-	95.3	-
Fc1ccc(C2CCCCN2Cc2nc(CC3CC3)no2)cc1 (centres undefined)	-	-	-	-	-	-	.	.	.	.
Cc1ccc(C)c(SCC(=O)NCC(c2ccco2)N2CCCCC2)c1 (centres undefined)	-	-	.	.	.	-	.	.	.	.
COc1ccccc1C(=O)NCCC(=O)Nc1ccc(S(=O)(=O)Nc2ncccn2)cc1	-	-	.	.	.	-	.	.	.	.
COc1ccc(NC(=O)/C=C/c2cc(Br)ccc2OC)cc1	-	-	-	-	-	-	.	.	.	.
CCOc1ccc(-c2cccc(NS(=O)(=O)c3cccc([N+](=O)[O-])c3)c2)nn1	.	-	.	.	.	-	.	.	.	.
COC(=O)C1=C(C)N(Cc2ccccc2C(F)(F)F)C(=NCc2ccc(OC)cc2)NC1c1ccc(F)cc1 (centres undefined)	.	-	.	.	.	-	.	.	.	.
CCOC(=O)c1cnc(Cc2ccccc2)[nH]c1=O	-	-	.	.	-	-	.	.	.	.
CN(CCc1ccccc1)c1cc2c(c3c1ccn3C)C1CCC2O1 (centres undefined)	.	69	.	.	.	78	94	-	78	-
NC(Cc1ccc(Cl)cc1)c1csc(Nc2nccc(C(F)(F)F)n2)n1 (centres undefined)	.	-	.	.	.	55.2	88.3	62.1	74.1	73.1
O=C(Nc1ccc(N2CCN(C(=O)c3ccccc3)CC2)cc1)c1ccc2c(c1)OCCO2	-	-	.	.	-	-	.	.	.	.
CC(C)C[C@@H]1COc2cc(N3CCCC3)ccc2S(=O)(=O)N1	.	-	.	.	.	-	.	.	.	.
CCOc1ccccc1CNCCNC(=O)c1nonc1N	-	-	-	-	-	-	.	.	.	.
O=C(NC1CCOCC1)C1CCC(=O)N(CCc2cccc(F)c2)C1 (centres undefined)	-	-	.	.	-	-	.	.	.	.
SMILES	LANA-H2B inh	TAAR1 antag	TRPML3 agonist	TRPN1 ag	GPR7 antagonist	TAAR1 agonist	TAAR1 ag conf	Ga16 ag counter	TAAR1 desensitize	Ga16 antag count
COc1cc(/C=C2/SC(=NCc3ccccc3)N(Cc3ccccc3)C2=O)ccc1O	-	-	-	-	-	-	.	.	.	.
CN1CCN(/N=C/c2ccc(N(c3ccccc3)c3ccccc3)cc2)CC1	-	50	-	-	-	73	72	28	56	35
Cc1ccccc1C(=O)Oc1cc(N)n(S(=O)(=O)c2ccccc2)n1	-	-	-	-	-	84	-	-	-	-
CN(C)c1ccc(N=C/C=C2\N(C)c3ccccc3C2(C)C)cc1	-	-	-	-	-	46.8	73.8	14.5	-	-
COC(=O)[C@]12CCCCC=C1N(Cc1cccc3ccccc13)C(=O)[C@H](CC(=O)NCC1CCCCC1)C2	.	-	.	.	.	-	.	.	.	.
COc1ccc2nc(NC(=O)Nc3ccccc3)sc2c1	-	-	-	-	-	-	.	.	.	.
CCOC(=O)c1ccc(Oc2cn[nH]c2-c2ccc(OCC(=O)NN)cc2O)cc1	-	-	.	.	-	86	47	17	-	-
O=C(O)COCC(=O)N1CCN(c2cc(C(F)(F)F)nc3ccccc23)CC1	-	-	.	.	-	-	.	.	.	.
COc1ccccc1CCn1cnc(-c2ccc(OC)c(OC)c2)c1CC(C)C	.	68.1	.	.	.	54.4	93.2	24.2	84.2	45.2
O=c1c2ccccc2sn1-c1ccc(F)cc1	-	-	.	.	.	57	-	31	-	-
CC(C)c1c(C(=O)N/N=C2\CCc3ccccc32)nnn1-c1nonc1N	-	-	.	.	-	61.9	53.0	15.7	-	-
CC(C)c1cc(C(=O)NCCc2cccs2)c(N)s1	.	.	.	.	.	.	.	-	.	-
CCC(=O)N(c1nnc(SCC(=O)c2ccc[nH]2)s1)C1CC1	-	-	.	.	.	-	.	.	.	.
CCCCc1c(Cc2cccc(F)c2)ncn1CCc1ccccc1OC	.	-	.	.	.	48.3	48.1	-	50.3	32.8
COc1ccc(NC(=O)CCC(=O)c2ccc(Cl)cc2)cn1	-	-	.	.	.	-	.	.	.	.
OCCN1CN(c2ccccc2)C(=S)N(c2ccccc2)C1	.	-	.	.	.	-	.	.	.	.
CCN1CCN(C(=O)CCc2nnc3ccc(N4CCN(c5cccc(OC)c5)CC4)nn23)CC1	-	-	.	.	-	-	.	.	.	.
N#C/C(=C\c1ccc(O)cc1)c1nc2ccccc2o1	-	-	-	-	-	-	.	.	.	.
CC(C)c1ccc2nc3sc(C(=O)N4CCc5ccccc5C4)c(N)c3cc2c1	-	-	-	-	-	82.9	87.6	31.0	63.4	39.6
CC(=O)c1ccc(OC(=O)c2ccc(Br)o2)cc1	-	-	-	-	-	-	.	.	.	.
